Data published in article PMC6792223 (Chemistry of Materials, 2019).

Assays:
proteinase K = proteinase K (Parengyodontium album, UniProt P06873); assay: Hydrogel weight loss in proteinase K solution or PBS; type: in vitro ADME; details: PBS 1× without enzyme, 37 °C, 22 days
How it was run: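 Gels (10 mM PA-E3, 10 mM DBS-COOH, or 5 mM/5 mM mixture) formed by GdL acidification, soaked 1 h in PBS, then incubated at 37 °C in proteinase K (5 mg/mL in PBS) or PBS 1× alone; solutions renewed after each weighing at intervals up to 22 days; weight loss = (Wf – Wi)/Wi × 100 versus initial weight.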

[1] = Optical appearance of the hydrogels; type: physicochemical; details: 10 mM gelator, gelation by GdL acidification overnight; visual
How it was run: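 Gelators at 10 mM in PBS (pH 7.4) were dissolved with 0.5 M NaOH (to pH 9), either singly or mixed at 100/0, 80/20, 50/50, 20/80 and 0/100 molar % (10 mM total). Solutions were shaken with GdL (4 mg per vial) until dissolved, then left overnight to gel.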

[2] = aqueous; cited from earlier work
[3] = test system: Human-adipose-derived stem cells (hADSCs); assay: Live/dead assay of cells cultured on the hydrogels; type: cell-based; details: 4 days in culture, live/dead staining
How it was run: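 GdL-formed gels at 1:0, 4:1, 1:1, 1:4 and 0:1 PA-E3/DBS-COOH were cross-linked with 50 mM CaCl2 and PBS-washed to pH 7. hADSCs were seeded at 5000 cells/mL and cultured 4 days at 37 °C, 5% CO2, with tissue-culture plastic as reference. Stained 30 min with calcein AM (live, green) and ethidium homodimer-1 (dead, red); imaged by confocal microscopy.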

proteinase K, sequence (P06873 106-384, species assumed): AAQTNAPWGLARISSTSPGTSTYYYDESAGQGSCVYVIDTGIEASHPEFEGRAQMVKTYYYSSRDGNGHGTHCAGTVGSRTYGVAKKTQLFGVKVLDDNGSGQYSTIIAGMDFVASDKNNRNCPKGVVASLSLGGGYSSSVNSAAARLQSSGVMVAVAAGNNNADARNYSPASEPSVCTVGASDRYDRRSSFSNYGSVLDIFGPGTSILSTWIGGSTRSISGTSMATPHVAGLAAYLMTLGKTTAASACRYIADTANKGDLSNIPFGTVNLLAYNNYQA

Molecule | Weight ratio of hydrogel in PBS (proteinase K) | Optical appearance of hydrogel (transparency) [1] | pKa of the terminal carboxylic acid [2] | Live cell coverage of hydrogel ([3]; confocal imaging) | Cell viability on hydrogel compared with PA-E3 hydrogels ([3]; qualitative comparison)
CH3-(CH2)14-CONH-VVVAAAEEE-CONH2 [PA-E3] | remained constant | optically transparent | 4–5 | – | –
O=C(O)c1ccc([C@@H]2OC[C@@H]3O[C@H](c4ccc(C(=O)O)cc4)O[C@H]([C@H](O)CO)[C@@H]3O2)cc1 [DBS-COOH] | – | translucent | 4–5 | fully covered with live cells | more viable
